Test results as given in ChEMBL document CHEMBL4190249, “Antiproliferative and apoptotic activities of sequence-specific histone acetyltransferase inhibitors” (Eur J Med Chem, 2017).
Calls of active or inactive are those of the source. The calls are words filed in the database; no cut-off is given here.

What was measured:
[1] = target: T1, Histone acetyltransferase p300 (Homo sapiens, UniProt Q09472); assay: Inhibition of p300 (unknown origin) at 1 to 5 uM sing H3 peptide and acetyl-coA as substrate by fluorometric assay
Method in brief: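 Fluorometric HAT kit assay with recombinant p300 core domain as enzyme and acetyl-CoA plus H3 histone peptide as substrates. Released CoA-SH reacts with a developer, read at Ex/Em 535/587 nm. Effectors were tested at 1 and 5 μM. HeLa nuclear extract served as positive control, and 0.5% DMSO was set as 100% activity.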

A549 = assay: Antiproliferative activity against human A549 cells at 0.1 to 10 uM after 96 hrs by WST8 assay; type: functional, cell-based
Method in brief: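 Cells seeded at 5×10^3 per well and grown 24 h at 37°C, 5% CO2. A549 medium was DMEM with 10% FBS and 2 mM L-glutamine. SW620 medium had 10% FBS and 1% penicillin/streptomycin. Medium was then replaced with conjugate at 0.1, 1, 5 or 10 μM for 96 h. WST-8 reagent was added and absorbance read at 450 nm. Results are mean ± SD.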

[2] = target: T1, Histone acetyltransferase p300; assay: Inhibition of p300 (unknown origin) using H3 peptide and acetyl-coA as substrate by fluorometric assay
Method in brief: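 Fluorometric HAT kit assay with recombinant p300 core domain as enzyme and acetyl-CoA plus H3 histone peptide as substrates. Effectors were tested at 1 and 5 μM. HeLa nuclear extract served as positive control, and 0.5% DMSO was set as 100% activity.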

dsDNA [3] = assay: Binding affinity to 5'-ACTTATTCCATATAGA-3'/3'-TGAATAAGGTATATCT-5' dsDNA (unknown origin) assessed as change in melting temperature at 2.5 uM by spectrophotometric method; type: nucleic-acid assay
dsDNA [4] = assay: Binding affinity to 5'-ACTTATCCACTATAGA-3'/3'-TGAATAGGTGATATCT-5' dsDNA (unknown origin) assessed as change in melting temperature at 2.5 uM by spectrophotometric method; type: nucleic-acid assay

T1 sequence (Q09472 whole entry, the tested form may be a part): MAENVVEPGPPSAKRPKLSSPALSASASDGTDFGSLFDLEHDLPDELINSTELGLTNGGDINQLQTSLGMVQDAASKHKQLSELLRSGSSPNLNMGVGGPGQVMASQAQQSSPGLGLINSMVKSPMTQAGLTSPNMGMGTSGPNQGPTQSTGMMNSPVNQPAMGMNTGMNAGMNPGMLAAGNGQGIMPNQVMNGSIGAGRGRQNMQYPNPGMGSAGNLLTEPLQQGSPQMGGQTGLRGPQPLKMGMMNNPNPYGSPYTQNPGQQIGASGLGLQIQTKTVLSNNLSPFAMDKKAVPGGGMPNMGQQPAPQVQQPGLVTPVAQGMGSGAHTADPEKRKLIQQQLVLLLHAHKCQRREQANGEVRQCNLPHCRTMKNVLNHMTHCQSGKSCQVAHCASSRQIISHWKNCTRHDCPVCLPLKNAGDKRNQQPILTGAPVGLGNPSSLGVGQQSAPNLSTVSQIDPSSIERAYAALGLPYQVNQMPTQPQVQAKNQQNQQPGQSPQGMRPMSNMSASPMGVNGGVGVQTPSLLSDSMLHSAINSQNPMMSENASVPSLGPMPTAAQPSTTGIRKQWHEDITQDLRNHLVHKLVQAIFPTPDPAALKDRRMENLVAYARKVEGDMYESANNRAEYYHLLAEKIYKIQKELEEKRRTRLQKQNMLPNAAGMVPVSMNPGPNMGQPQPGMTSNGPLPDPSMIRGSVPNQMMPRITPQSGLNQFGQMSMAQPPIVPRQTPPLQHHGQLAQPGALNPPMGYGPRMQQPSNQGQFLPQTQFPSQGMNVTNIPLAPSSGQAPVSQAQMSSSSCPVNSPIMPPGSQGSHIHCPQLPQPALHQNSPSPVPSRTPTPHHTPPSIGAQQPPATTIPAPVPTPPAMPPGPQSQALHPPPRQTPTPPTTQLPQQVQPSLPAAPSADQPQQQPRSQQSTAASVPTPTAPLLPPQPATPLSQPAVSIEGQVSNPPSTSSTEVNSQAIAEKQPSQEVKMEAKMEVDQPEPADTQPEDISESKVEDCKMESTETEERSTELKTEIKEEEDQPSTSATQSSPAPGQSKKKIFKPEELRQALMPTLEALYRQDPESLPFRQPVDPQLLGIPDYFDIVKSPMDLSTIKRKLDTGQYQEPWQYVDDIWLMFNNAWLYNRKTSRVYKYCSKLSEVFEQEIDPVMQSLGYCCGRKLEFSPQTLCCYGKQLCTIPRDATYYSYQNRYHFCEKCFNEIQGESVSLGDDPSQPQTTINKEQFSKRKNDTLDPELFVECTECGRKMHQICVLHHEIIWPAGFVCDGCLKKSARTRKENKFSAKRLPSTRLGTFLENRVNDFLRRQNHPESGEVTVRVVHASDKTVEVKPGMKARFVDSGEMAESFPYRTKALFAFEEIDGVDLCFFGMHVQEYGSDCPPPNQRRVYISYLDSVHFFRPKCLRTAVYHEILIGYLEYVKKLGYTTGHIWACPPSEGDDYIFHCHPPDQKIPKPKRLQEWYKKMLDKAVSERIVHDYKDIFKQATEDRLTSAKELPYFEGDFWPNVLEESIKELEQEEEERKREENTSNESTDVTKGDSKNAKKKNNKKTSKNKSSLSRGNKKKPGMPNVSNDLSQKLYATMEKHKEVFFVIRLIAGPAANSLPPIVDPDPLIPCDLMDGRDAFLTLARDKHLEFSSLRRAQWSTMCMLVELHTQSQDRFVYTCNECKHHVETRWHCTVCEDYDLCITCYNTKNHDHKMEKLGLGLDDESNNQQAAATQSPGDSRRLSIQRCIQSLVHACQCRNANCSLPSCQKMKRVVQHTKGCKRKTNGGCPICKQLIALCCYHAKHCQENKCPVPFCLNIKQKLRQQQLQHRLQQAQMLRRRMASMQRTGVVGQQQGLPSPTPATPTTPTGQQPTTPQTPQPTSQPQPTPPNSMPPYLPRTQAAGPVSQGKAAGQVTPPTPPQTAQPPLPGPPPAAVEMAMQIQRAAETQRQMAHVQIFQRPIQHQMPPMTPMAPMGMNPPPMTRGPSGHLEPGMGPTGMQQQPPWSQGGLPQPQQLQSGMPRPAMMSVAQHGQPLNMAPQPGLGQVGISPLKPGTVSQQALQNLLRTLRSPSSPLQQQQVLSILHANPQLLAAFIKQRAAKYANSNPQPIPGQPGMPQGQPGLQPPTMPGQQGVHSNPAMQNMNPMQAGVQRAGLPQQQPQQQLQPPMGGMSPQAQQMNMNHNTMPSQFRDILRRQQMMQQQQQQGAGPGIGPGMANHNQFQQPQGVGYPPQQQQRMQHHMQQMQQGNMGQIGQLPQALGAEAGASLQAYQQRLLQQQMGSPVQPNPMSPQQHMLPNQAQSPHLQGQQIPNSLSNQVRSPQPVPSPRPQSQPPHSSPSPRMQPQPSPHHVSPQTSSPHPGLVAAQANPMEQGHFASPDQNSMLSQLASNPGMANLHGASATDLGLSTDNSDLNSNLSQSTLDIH

Row | SMILES | inhibition [1] | Activity (A549) | inhibition [2] | ΔTm (dsDNA [3]) | ΔTm (dsDNA [4]) | IC50 [2]
1 | CC(=O)Nc1cc(C(=O)Nc2cn(C)c(C(=O)Nc3cn(C)c(C(=O)Nc4cc(C(=O)NCCCC(=O)Nc5cc(C(=O)Nc6cc(C(=O)Nc7cc(C(=O)Nc8cc(C(=O)NCCCN(C)C)n(C)c8)n(C)c7)n(C)c6)n(C)c5)n(C)c4)n3)n2)n(C)c1 | inactive | inactive | – | – | – | –
2 | CCCCCCCCCCCCCCCc1cccc(O)c1C(=O)O | – | – | Dose-dependent effect | – | – | –
3 | CC1=NN(c2ccc(C(=O)NCCOCCOCC(=O)NCCOCCOCC(=O)Nc3cc(C(=O)Nc4cn(C)c(C(=O)Nc5cn(C)c(C(=O)Nc6cc(C(=O)NCCCC(=O)Nc7cc(C(=O)Nc8cc(C(=O)Nc9cc(C(=O)Nc%10cc(C(=O)NCCCN(C)C)n(C)c%10)n(C)c9)n(C)c8)n(C)c7)n(C)c6)n5)n4)n(C)c3)cc2)C(=O)/C1=C/c1ccc(-c2cc(C)c(C)cc2[N+](=O)[O-])o1 | – | Active | – | 18.4 °C | 12.2 °C | 3.9 to 4.2 µM
4 | CC1=NN(c2ccc(C(=O)NCCC(=O)NCCC(=O)Nc3cc(C(=O)Nc4cn(C)c(C(=O)Nc5cn(C)c(C(=O)Nc6cc(C(=O)NCCCC(=O)Nc7cc(C(=O)Nc8cc(C(=O)Nc9cc(C(=O)Nc%10cc(C(=O)NCCCN(C)C)n(C)c%10)n(C)c9)n(C)c8)n(C)c7)n(C)c6)n5)n4)n(C)c3)cc2)C(=O)/C1=C/c1ccc(-c2cc(C)c(C)cc2[N+](=O)[O-])o1 | – | Active | – | 16.9 °C | 11 °C | 3.9 to 4.2 µM
